Results from different studies.
Lines come from different studies, so protocols differ.
Target: Atypical kinase COQ8A, mitochondrial (COQ8A, Homo sapiens, UniProt Q8NI60)

SMILES	read-out	method	concentration	remaining binding
C=CC(=O)N1CCC(C(=O)NCC(=O)N2CCN(c3nc(-c4cnc(N)nc4C(F)F)nc(N4CCOCC4)n3)CC2)CC1	binding	competition with immobilised ligand	1 µM	78%
O=C(N[C@H]1CCCCC/C=C\C2C[C@@]2(C(=O)O)NC(=O)[C@@H]2C[C@@H](Oc3ccncc3)CN2C1=O)OC1CCCC1 (stereo partly drawn)	binding	competition with immobilised ligand	1 µM	90%
CN(C)c1nccc(-c2cnn3ncccc23)n1	binding		1 µM	88%
C[C@H](c1ccnc(Nc2nc3ccc(-c4cc(N(C)C)ncn4)cc3[nH]2)c1)N1CCN(C(=O)CC(F)(F)F)CC1	cell-free assay	competition with immobilised ligand	0.1 µM	100%
CN(CCCC(F)(F)F)c1nccc(-c2cnn3ncccc23)n1	binding		1 µM	99%
Cn1nc(C(F)(F)F)cc1-c1cnc(N2CCc3cc(S(=O)(=O)Nc4c(F)cc(Cl)cc4F)cc(N4CCCC4=O)c32)nc1	cell-free assay	competition with immobilised ligand	1 µM	100%
O=C(NCC1CCOCC1)c1n[nH]cc1NC(=O)c1c(F)cccc1F	binding	competition with immobilised ligand	1 µM	86%
Cc1cc(NC(=O)c2cccc(S(F)(F)(F)(F)F)c2)cc(-n2ccn3nc(-c4cccnc4)cc23)c1	cell-free assay	competition with immobilised ligand	1 µM	82.8%
COc1cnc(Nc2cccc(S(N)(=O)=O)c2)nc1N1CCN(c2ccccc2)C(=O)C1	binding	competition with immobilised ligand	1 µM	100%
N#Cc1ccccc1CSc1nnc2c(n1)[nH]c1ccccc12	binding	competition with immobilised ligand	10 µM	95%
COc1ccnn2ncc(-c3ccnc(N(C)C)n3)c12	binding		1 µM	100%
C[C@@H]1CN(c2ccc3ncc(-c4ccc5[nH]nc(C6CC6)c5c4)n3n2)C[C@H](C)O1	binding	competition with immobilised ligand	50 nM	94%
C[C@H]1CCN(c2nccc(-c3cnn4ncccc34)n2)C1	binding		1 µM	100%
COc1cnc(Nc2cccc(S(N)(=O)=O)c2)nc1N1CCN(c2ccccc2)CC1	binding	competition with immobilised ligand	1 µM	100%
c1cncc(-c2cccc(Nc3nccc(NC4CCCCC4)n3)c2)c1	binding	competition with immobilised ligand	10 µM	81%
O=C(NCc1ncc(C(F)(F)F)cc1Cl)c1ccc2c(c1)C1(CCS(=O)(=O)CC1)[C@@H](C1CC1)N2S(=O)(=O)c1ccc(F)cc1	cell-free assay	competition with immobilised ligand	1 µM	90%
CC(C)(C)c1ccc(-c2nc(CBr)nn2-c2cccc(O)c2)cc1	cell-free assay	competition with immobilised ligand	10 µM	86%
O=c1nc(-c2ccccn2)sc2ccccc12	cell-free assay	competition with immobilised ligand	1 µM	88%
O=C(NCCCN1CCOCC1)c1ccc(Nc2ncc(Cl)c(-c3ccc(Cl)s3)n2)cc1	binding	competition with immobilised ligand	1 µM	100%
CN(C)c1nccc(-c2cnc3ncccn23)n1	binding		1 µM	100%
O=C(c1ccc(Nc2ncc(Cl)c(-c3cc4ccccc4s3)n2)cc1)N1CCC(N2CCCC2)CC1	binding	competition with immobilised ligand	1 µM	78%
N[C@H]1CCN(c2nccc(-c3cnn4ncccc34)n2)C1	binding		1 µM	79%
CC(=O)C1=C(C)N(c2cccc(C(F)(F)F)c2)C(=O)N[C@@H]1c1ccc(C#N)nc1	cell-free assay	competition with immobilised ligand	1 µM	100%
O=C(c1ccc(Nc2ncc(Cl)c(-c3ccc(Cl)s3)n2)cc1)N1CCC(N2CCCC2)CC1	binding	competition with immobilised ligand	1 µM	100%
